PKA-R2B act: activators of human PKA-R2B complex; P22694+P31323; AID 504700; 340,000 tested, 0.079% active; PKA-R2B holoenzyme dissociation, Cy5-IP20 fluorescence polarization; R2B truncated from residue 108, S112A mutant; 0% DMSO only, 100% 113 µM cGMP; activation, % at 11.4 µM;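 active means activation above a cutoff set at the mean over all compounds plus 3 SD, cut at about 18% in these data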;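 further: higher means more holoenzyme dissociation and a rise in polarization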
PG9 binder: PG9 antibody binding by small molecule | 360,000 tested, 0.43% active | TR-FRET gp120-PG9 antibody binding | AID 624416 | inhibition, % at 6.7 µM; in the data active means inhibition above about 8.5%
NR2E3 ag-1: NR2E3 (human) agonism. 320,000 tested, 0.12% active. AID 2300. inhibition of corepressor binding, % at 4.78 µM. GST-NR2E3/biotin-RetCOR TR-FRET, 1536-well. Q9Y5X4;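 active means percent inhibition above the cutoff of mean plus 3 SD of all tested compounds, set per screening campaign, cut at about 20% in these data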;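 further: 0% = DMSO wells and 100% = biotin wells as full block of FRET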
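system = GST-tagged NR2E3 plus biotinylated RetCOR corepressor | input = 1.35 nM GST-NR2E3 | also added = 7 nM biotin-RetCOR | schedule = 5 h incubation at 4 °C | measured by = TR-FRET with europium anti-GST and streptavidin-D2, 340 nm excitation | read-out = percent loss of FRET ratio relative to control wells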
PKA-R1A act: activators of PKA-R1A complex. P00514+P68181. PKA-R1A dissociation, Cy5-IP20 fluorescence polarization; scaled: DMSO 0%, 113 µM cGMP 100%. activation, % at 11.4 µM. 340,000 tested, 0.083% active;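 active means percent activation above the mean of all tested compounds plus 3 SD, cut at about 19% in these data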;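 further: higher means more PKAc released from R1A so a rise in polarization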
NR2E3 ag-2: agonists of human NR2E3 nuclear receptor | Q9Y5X4 | CHO-S Gal4-NCOR/VP16-NR2E3 two-hybrid, luciferase | inhibition of corepressor binding, % at 3.98 µM | 360,000 tested, 0.35% active | AID 602229;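 active means inhibition above the mean of all tested compounds plus 3 SD, cut at about 70% in these data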;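 further: 0% = DMSO with NR2E3 transfected cells and 100% = cells lacking NR2E3 construct; higher means lower luciferase signal from less NR2E3 corepressor binding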
NR1D1 modulator: modulators of human Rev-erb alpha DNA binding; Rev-erbα–FITC-DNA binding, fluorescence polarization, 90 min; activity, % at 10 µM; AID 1259318; P20393; 370,000 tested, 0.79% active;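 active means activity above about 14%, limit read from the data; passing the limit was not always enough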;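 further: 0% = DMSO wells with 35 nM protein and 100% = DMSO wells with 750 nM protein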
NR2E3 ag confirm-1: NR2E3 (human) agonism, confirmation; cell-free NR2E3 corepressor release, TR-FRET, 5 h; activation (reported as inhibition), % at 3.98 µM; 360 tested, 39% active; shares compounds with NR2E3 ag-1
PPARg-NCOR2 ag: releases PPARgamma from NCOR2 in NR2E3 counter-screen; shares compounds with NR2E3 ag-1; TR-FRET PPARg-NCOR2 coregulator interaction, biochemical; inhibition, % at 3.98 µM; 360 tested, 45% active; AID 504787; in the data active means inhibition above about 20%;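 further: 0% = DMSO vehicle and 100% = wells without protein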
R2B FP artifact: FP assay interference, PKA-R2B counter-screen | shares compounds with PKA-R2B act | FP artifact counterscreen, fluorescence polarization | activation, % at 11.4 µM | 270 tested, 6% active | AID 504796;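 further: Cy5 labelled IP20 peptide probe with compound but no PKA protein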
PKA-R2B confirm: confirmation of human PKA-R2B complex activators | shares compounds with PKA-R2B act | fluorescence polarization, activation | activation, % at 11.4 µM | 270 tested, 9% active | AID 504797; in the data active means activation above about 19%
NR2E3 ag confirm-2: NR2E3 agonism confirmed in two-hybrid assay; shares compounds with NR2E3 ag-2; CHO-S mammalian two-hybrid NR2E3-NCOR, luciferase luminescence; inhibition, % at 3.98 µM; 2,300 tested, 51% active;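 active means average inhibition above a cutoff equal to the mean inhibition of all tested compounds plus one SD, cut at about 70% in these data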;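 further: 0% = DMSO in NR2E3 cells and 100% = DMSO in cells lacking NR2E3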
VP16 counter: reduces GAL4-VP16 reporter signal in NR2E3 counterscreen. 2,300 tested, 29% active. AID 624379. inhibition, % at 3.98 µM. CHO-S GAL4-VP16 luciferase reporter, luminescence. shares compounds with NR2E3 ag-2;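 active means mean inhibition above a cutoff equal to the average over all tested compounds plus one standard deviation, cut at about 70% in these data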;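 further: luciferase from a UAS reporter driven by GAL4-VP16 transactivation; 0% = DMSO with VP16-transfected cells and 100% = DMSO with cells lacking VP16; higher means less reporter light so more repression of VP16 activity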
* marks the source's active call; other numbers are inactive results; . = not tested or not shown. Only some compounds are listed: those with a hit (about 1.6% of all), similar ones and a draw of the others. Unless noted, no stated cut-off is given here; in the data, active means activation above about 20%; inactive means the rest.

SMILES | PKA-R2B act | PG9 binder | NR2E3 ag-1 | PKA-R1A act | NR2E3 ag-2 | NR1D1 modulator | NR2E3 ag confirm-1 | PPARg-NCOR2 ag | others
CC1=NN(Cc2ccccc2)C(=O)C1 | -21.5 | -1.1 | 19.6* | -9.2 | -17.1 | 4.3 | -8.2 | -10.1
Cn1cc(Cl)c(-c2n[nH]c(=S)n2-c2ccc(F)cc2)n1 | 3.5 | 0.0 | 20.3* | 7.1 | -19.8 | -4.7 | 10.0 | 13.4
CCN(CC)S(=O)(=O)c1cc(C(=O)OCC(=O)Nc2cccc(S(=O)(=O)N(C)C)c2)ccc1F | -5.5 | -0.6 | 21.9* | -4.5 | 1.1 | 11.0 | -5.8 | -6.3
c1ccc(CN2CCN(c3ncnc4c3[nH]c3ccccc34)CC2)cc1 | -13.4 | 1.2 | 1.8 | -10.7 | 69.8 | -0.4 | . | .
CN(CCNC(=O)c1cc2c(=O)n(C)c3ccccc3c2n1C)Cc1ccccc1 | 10.0 | 0.7 | -0.3 | 0.1 | -22.3 | -3.3 | . | .
CCc1oc2ccccc2c1C(=O)c1cc(Br)c(O)c(Br)c1 | -16.5 | -0.2 | 37.6* | 3.2 | 92.1* | 15.3 | 31.5* | 45.2* | NR2E3 ag confirm-2=98.2*;VP16 counter=78.9*
CC(O)(c1cccnc1)c1nc(-c2ccc(F)c(Cl)c2)cs1 (configuration not stated) | . | -1.5 | . | . | 53.3 | 0.7 | . | . | NR2E3 ag confirm-2=64.9;VP16 counter=51.9
COc1ccc(NC(=O)O/N=C/c2c(C)nn(C(C)(C)C)c2C)cc1 | -18.0 | -1.5 | 0.9 | -3.7 | -24.7 | 1.3 | . | .
CCN(CC(=O)NC(C)(C)C)Cc1nc2c(Br)cc(Br)cc2c(=O)[nH]1 | -7.3 | 0.1 | 21.6* | -7.8 | -6.0 | -3.5 | 33.0* | 29.1*
N#C/C(=N\Nc1ccc(Cl)cc1)C(N)=S | -0.1 | -3.0 | 0.6 | -1.3 | 67.3 | 5.8 | . | . | NR2E3 ag confirm-2=-14.0;VP16 counter=5.5
O=S(=O)(Nc1cc2nc3ccccc3nc2n1Cc1ccccc1)c1ccc(Cl)cc1 | 21.8* | -3.2 | 32.8* | -5.2 | -30.6 | -0.1 | 5.0 | 0.9 | R2B FP artifact=1.4;PKA-R2B confirm=7.2
Cc1ccc(-c2csc3ncnc(Sc4nnc(CN5CCCCCC5=O)o4)c23)cc1 | -10.8 | 1.7 | 2.0 | -15.1 | 69.4 | -3.1 | . | . | NR2E3 ag confirm-2=-14.9;VP16 counter=14.8
CCOc1ccc(NC(=O)COC(=O)c2ccc(S(=O)(=O)N3CCOCC3)cc2)cc1 | -6.0 | 1.0 | . | 13.6 | -20.9 | 0.0 | . | .
CCOC(=O)Cc1csc(-n2sc3ccccc3c2=O)n1 | -15.9 | -2.4 | 32.0* | 6.2 | -29.8 | -3.0 | 17.9 | 22.1*

High-throughput results: PubChem BioAssay, several laboratories
